Screening data deposited in PubChem by The Scripps Research Institute Molecular Screening Center.
M4 ag = CHRM4 agonism in calcium assay | P08173 | CHO-K1 hM4/Gqi5, Fluo-8 calcium fluorescence; vehicle 0%, full acetylcholine response 100% | activation, % at 3 µM | actives 0.14% (n = 360,000) | AID 624127;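 active = activation above the run mean over all test wells plus 3 SD, cut at about 32% in these data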;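 also: peak over basal fluorescence ratio per well then scaled between controls; 0% = DMSO wells and 100% = acetylcholine at EC100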
CHRM5 agonist = agonists of human muscarinic M5 receptor (CHRM5). actives 0.19% (n = 360,000). P08912. CHO-K1 hM5 cells, Fluo-8 calcium fluorescence; 0% DMSO wells, 100% maximal acetylcholine response. AID 624037. activation, % at 3 µM;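 active = activation above the run's mean over test compounds plus 3 SD, cut at about 23% in these data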;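 also: signal is peak over basal fluorescence ratio across the kinetic read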
Target sequence (P08912 whole entry, looked up): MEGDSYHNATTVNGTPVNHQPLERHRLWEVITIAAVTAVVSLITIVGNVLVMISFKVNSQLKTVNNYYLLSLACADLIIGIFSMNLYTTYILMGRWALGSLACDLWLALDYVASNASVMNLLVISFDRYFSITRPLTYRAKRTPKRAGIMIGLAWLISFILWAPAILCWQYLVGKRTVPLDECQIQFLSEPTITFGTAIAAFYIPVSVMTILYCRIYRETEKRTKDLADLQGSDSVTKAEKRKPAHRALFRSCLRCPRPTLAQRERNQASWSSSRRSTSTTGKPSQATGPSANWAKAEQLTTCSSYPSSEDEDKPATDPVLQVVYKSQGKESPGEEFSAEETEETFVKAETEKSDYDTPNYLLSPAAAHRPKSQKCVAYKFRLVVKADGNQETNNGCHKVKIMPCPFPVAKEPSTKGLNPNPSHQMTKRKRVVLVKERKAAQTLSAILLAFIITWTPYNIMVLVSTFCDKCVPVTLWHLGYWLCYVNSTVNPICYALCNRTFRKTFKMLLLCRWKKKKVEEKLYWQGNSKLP
M5 PAM = positive allosteric modulators of human muscarinic M5 receptor; P08912; activation, % at 3 µM; CHO-K1 hM5, Fluo-8 calcium, ACh EC20 PAM; 0% = ACh EC20, 100% = ACh EC100; AID 624038; actives 0.3% (n = 360,000);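 active = activation above the run cutoff, the mean activation of all test compounds plus 3 SD, cut at about 18% in these data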
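System: CHO-K1 cell line with stable human muscarinic M5 receptor expression | Also added: EC20 acetylcholine as agonist stimulus | Compound: One concentration, 3 µM final (nominal) | Timing: Fluo-8 loading 80 min at 37 °C plus 30 min room temperature | Measured by: Fluo-8 calcium dye fluorescence, kinetic read | Read-out basis: % activation, ACh-normalized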
M4 PAM = CHRM4 positive allosteric modulation. P08173. CHO-K1 hM4/Gqi5, Fluo-8 calcium fluorescence, ACh EC20; 0% = ACh EC20, 100% = maximal ACh. activation, % at 3 µM. actives 0.4% (n = 360,000). AID 624126;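 active = activation above its plate's cutoff, the mean activation of sample wells plus 3 SD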
M4 antag = blocks acetylcholine activation of human M4 receptor; AID 624125; actives 0.73% (n = 360,000); inhibition, % at 3 µM; CHO-hM4 cells, ACh EC80, Fluo-8 calcium fluorescence;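 active = inhibition above its plate's cutoff, the mean inhibition of sample wells plus 3 SD, cut at about 27% in these data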;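 also: 0% = acetylcholine EC80 with DMSO and 100% = DMSO without agonist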
M5 antag = blocks acetylcholine activation of human M5 receptor. CHO-hM5 cells, Fluo-8 calcium fluorescence, ACh EC80. inhibition, % at 3 µM. actives 0.59% (n = 360,000);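 active = inhibition above a per-plate cutoff, the mean of that plate's test compounds plus 3 SD, cut at about 27% in these data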;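 also: 0% = acetylcholine EC80 with DMSO and 100% = DMSO without agonist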
The depositor's hits bear a star; . = no result given. Compounds with a hit are over-represented: about 1.9% of the library has one in this group of screens.

SMILES | M4 ag | CHRM5 agonist | M5 PAM | M4 PAM | M4 antag | M5 antag
CNc1nc(NCc2ccc(C)cc2C)c2sccc2n1 | 7 | 5 | -8 | -6 | 1 | 12
COc1ccc(-c2sc3ccccc3c2-c2ccc(OCCN(C)C)cc2)cc1 | 4 | -6 | -13 | 0 | 36* | 12
CCOC(=O)C(NC(=O)c1ccc(OC)cc1)(OCC1(CC)COC1)C(F)(F)F (stereo not drawn) | 0 | -2 | 11 | 18* | -7 | -12
c1ccc(Cc2noc(CN3CCCN(C4Cc5ccccc5C4)CC3)n2)cc1 | 15 | -12 | -31 | -28 | 51* | 32*
CCCN(CCC)CCCNC(=O)C1CCC(CNS(=O)(=O)c2cccc3nsnc23)CC1 (stereo not drawn) | 1 | -8 | 2 | -9 | 11 | -2
CC1(C)CC(=O)C2=C(C1)N(Cc1ccccc1)C(=O)C2(NC(=O)C(C)(C)C)C(F)(F)F (stereo not drawn) | -1 | -3 | 2 | 4 | -13 | -5
CN1C2CC(OC(=O)C(CO)c3ccccc3)CC1C1OC12 (stereo not drawn) | 1 | . | . | -17 | 99* | .
Cc1snc(SCc2cccc(Cl)c2)c1C#N | 0 | -7 | 2 | -1 | -4 | 5
Cn1c(=O)[nH]c(=O)c2c1nc(Br)n2CCCO | 1 | 2 | 22* | 19 | 5 | -18
CN(CCc1ccccc1)C(=O)c1ccc(NC(=O)Cc2ccc(NC(=O)C3CCN(S(=O)(=O)c4cccc([N+](=O)[O-])c4)CC3)cc2)cc1 | 1 | 1 | -2 | -3 | 1 | 1
Cc1ccc(S(=O)(=O)N2CCN(C(=O)CSc3ccc(F)cc3)CC2)cc1 | 15 | 0 | 19* | 32* | 24 | 29*
CC(=O)c1cccc(NC(=O)c2cccc(S(=O)(=O)N3CCOCC3)c2)c1 | 3 | -1 | -2 | -1 | 5 | 5
CCCc1cc(=O)oc2c3c(cc(OCC(=O)N4CCC(C(=O)O)CC4)c12)OC(C)(C)CC3 | 0 | 1 | -7 | -4 | 2 | 7
Cc1n[nH]c(C)c1Cc1c(F)cccc1Cl | 4 | -10 | 28* | 2 | -2 | 26
CCCCC1NC(C(=O)O)CS1 (stereo not drawn) | 1 | 2 | -1 | -5 | 7 | 5
O=C(/C=C/c1ccc(F)cc1)NC(=S)Nc1ccccc1C(=O)NC1CCCCC1 | 0 | 1 | 21* | -5 | 0 | 9
COc1ccc(-n2nnnc2C(c2cccc3ccccc23)N2CCN(C/C=C/c3ccccc3)CC2)cc1 (stereo not drawn) | 2 | -3 | -17 | -10 | 9 | 10
Fc1cc(Cl)ccc1Nc1nc(NCc2ccccc2)nc2ccsc12 | 1 | 1 | -3 | -7 | 6 | -1
C[C@H](NC(=O)Nc1ccccc1F)C(=O)O | 1 | 2 | -2 | 13 | 0 | 0
CSC1=NSC2=NC(=O)/C(=C\c3coc4ccccc4c3=O)C(=N)N12 | 25 | 27* | -13 | -17 | 27* | 26
Cn1cc(C(=O)c2cccc(Cl)c2)cc1C#N | 6 | -2 | 1 | 26* | 6 | -3
O=C(CN1C(=O)NC2(CCCC2)C1=O)NNC(=O)c1ccc(Br)cc1 | 1 | 4 | 0 | 25* | -16 | 0
COc1ccc(NC(=O)NC2CCCCCCC2)cc1OC | 3 | -1 | 22* | 17 | 4 | -2
O=P(OC1CCCCC1)(OC1CCCCC1)C(Nc1ccccc1)c1cccnc1 (stereo not drawn) | 19 | 0 | -19 | -9 | 12 | 31*
CCN(CC)S(=O)(=O)c1cc(NC(=O)CCCOc2ccc(C(C)=O)cc2)ccc1C | 10 | 2 | -11 | -4 | -2 | 1
SMILES | M4 ag | CHRM5 agonist | M5 PAM | M4 PAM | M4 antag | M5 antag
COCCn1c(=NC(=O)C2COc3ccccc3O2)sc2cc(S(N)(=O)=O)ccc21 (stereo not drawn) | 13 | 4 | -9 | -13 | 2 | 4
COC(=O)c1cc2c(ccn2-c2ccc(F)cc2)n1Cc1ccc(OC(C)=O)cc1 | 1 | 7 | 6 | 29 | -9 | 1
COc1ccc(CNC(=O)Cn2nc(Cc3cccnc3)c3ccccc3c2=O)cc1 | 2 | 2 | -1 | 0 | -5 | -2
c1ccc(-c2nnc(-c3ccccc3)nn2)cc1 | 0 | 5 | 6 | 0 | -11 | -4
O=C(/C=C/c1c(F)cccc1Cl)NCCCN1CCOCC1 | 1 | -4 | 2 | 16* | 3 | 7
c1ccc2c(c1)NCCS2 | 0 | -4 | 5 | 1 | -5 | 0
CC1CN(C(=O)c2cc(-c3ccncc3)nc3ccccc23)CC(C)O1 (stereo not drawn) | 2 | -4 | -4 | 23* | -14 | -3
COC(=O)c1cccc(NC(=O)CSc2nc(O)c(-c3ccccc3)c(=O)[nH]2)c1 | 1 | 0 | 11 | 24* | -5 | 0
O=C(CN1CCCCC1)N1N=C(c2cccs2)CC1c1cccs1 (stereo not drawn) | 1 | -10 | -20 | -18 | 45* | 38*
O=C1CC(SC(=NCc2ccc3c(c2)OCO3)Nc2ccccc2)C(=O)N1c1ccccc1 (stereo not drawn) | 1 | 0 | 14 | 24* | -19 | -7
O=C1CN(S(=O)(=O)c2cccc(Cl)c2Cl)CCN1 | 1 | 1 | 2 | 6 | -3 | 0
O=C(NC(NC(=S)Nc1cccc(Cl)c1)C(Cl)(Cl)Cl)OCc1ccccc1 (stereo not drawn) | 23 | 9 | -21 | -15 | 17 | 27*
CC1=[N+](C)N(c2ccccc2)C(=O)C1N=C/C=C/c1ccccc1 (stereo not drawn) | 2 | -19 | -31 | -15 | 58* | 25
O=C(O)C1Nc2c(C(F)(F)F)ccc(Cl)c2C2C=CCC12 (stereo not drawn) | 2 | -2 | 19* | 1 | -29 | -9
C=CCC[C@H](Cc1ccc(F)cc1)C(=O)OC[C@H](Cc1c[nH]c2ccccc12)NC(=O)[C@H](CC=C)CC(=O)NCCO | 18 | 2 | -16 | 0 | 30* | 13
CCOC(=O)c1c(NC(=S)N2CCN(C)CC2)sc2c1CCN(C(=O)OCC)C2 | -1 | 5 | 7 | 12* | -26 | -1
O=C(CN1C(=O)CCC1=O)Nc1ccc(Br)cc1 | 0 | -5 | -10 | 3 | -15 | -5
NC(=O)c1ccnc2c(O)cccc12 | 3 | 1 | -2 | 9 | 2 | -1
CC1(C)CC(CC(=O)O)(c2ccc(Cl)cc2)CCO1 (stereo not drawn) | 2 | -3 | -8 | 17* | -7 | 9
COc1ccc(N=C(c2ccccc2)c2c(C)[nH]n(-c3ccccc3)c2=O)c(OC)c1 | -2 | -2 | -12 | -21 | 13 | 3
